In ChEMBL document CHEMBL2331246, “Synthesis and biological evaluation of substituted 2-benzoylpyridine thiosemicarbazones: novel structure-activity relationships underpinning their anti-proliferative and chelation efficacy” (Bioorg Med Chem Lett, 2013):

Columns and labels:
[1] = test system: SK-N-MC; experiment: Antiproliferative activity against human SK-N-MC cells measured after 72 hrs at 37 degC by MTT assay; assay type: functional, cell-based
Method in brief: (§1)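 Cells seeded and left to attach 24 h, then exposed to control medium or chelator for 72 h at 37 °C; proliferation read by MTT assay.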

[2] = test system: MRC5; experiment: Antiproliferative activity against human MRC5 cells measured after 72 hrs at 37 degC by MTT assay; assay type: functional, cell-based; conditions: MRC5, 72 h; method in brief: as §1
[3] = test system: SK-N-MC; experiment: Induction of cellular iron mobility in human SK-N-MC cells assessed as iron release at 25 uM for 3 hrs at 37 degC; assay type: functional
Method in brief: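 Cells prelabeled with 59Fe-transferrin (0.75 µM) 3 h at 37 °C, washed four times with ice-cold PBS, then given control medium or chelator (25 µM) 3 h at 37 °C; released 59Fe expressed as % of intracellular 59Fe. Mean ± SD, three experiments, triplicate determinations.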

[4] = test system: SK-N-MC; experiment: Inhibition of cellular iron uptake in human SK-N-MC cells assessed as iron uptake at 25 uM for 3 hrs at 37 degC relative to control; assay type: functional; parameters: scale not given: the % may be the effect or the level left
Method in brief: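 59Fe-transferrin (0.75 µM) given to cells 3 h at 37 °C with or without chelator (25 µM); washed four times on ice, internalized 59Fe measured and expressed as % of control. Mean ± SD of three experiments with three determinations each.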

Cc1cccc(/C(=N\NC(N)=S)c2ccccc2)n1
IC50 [1]: > 6.25 µM
IC50 [2]: > 6.25 µM
Activity [3]: 9%
Activity [4]: 14%

CNC(=S)N/N=C(/c1ccccc1)c1cccc(C)n1
IC50 [1]: 5.32 µM
IC50 [2]: > 6.25 µM
Activity [3]: 9%
Activity [4]: 14%

CCNC(=S)N/N=C(/c1ccccc1)c1cccc(C)n1
IC50 [1]: 0.88 µM
IC50 [2]: > 6.25 µM
Activity [3]: 9%
Activity [4]: 14%

C=CCNC(=S)N/N=C(/c1ccccc1)c1cccc(C)n1
IC50 [1]: > 6.25 µM
IC50 [2]: > 6.25 µM
Activity [3]: 9%
Activity [4]: 14%

Cc1cccc(/C(=N\NC(=S)N(C)C)c2ccccc2)n1
IC50 [1]: 0.009 µM
IC50 [2]: 0.021 µM
Activity [3]: 9%
Activity [4]: 14%

Cc1cccc(/C(=N\NC(=S)Nc2ccccc2)c2ccccc2)n1
IC50 [1]: 2.8 µM
IC50 [2]: > 6.25 µM
Activity [3]: 9%
Activity [4]: 58%

COc1ccc(/C(=N/NC(N)=S)c2cccc(C)n2)cc1OC
IC50 [1]: > 6.25 µM
IC50 [2]: > 6.25 µM
Activity [3]: 21%
Activity [4]: 14%

CNC(=S)N/N=C(/c1ccc(OC)c(OC)c1)c1cccc(C)n1
IC50 [1]: > 6.25 µM
IC50 [2]: > 6.25 µM
Activity [3]: 21%
Activity [4]: 14%

CCNC(=S)N/N=C(/c1ccc(OC)c(OC)c1)c1cccc(C)n1
IC50 [1]: > 6.25 µM
IC50 [2]: > 6.25 µM
Activity [3]: 21%
Activity [4]: 14%

C=CCNC(=S)N/N=C(/c1ccc(OC)c(OC)c1)c1cccc(C)n1
IC50 [1]: > 6.25 µM
IC50 [2]: > 6.25 µM
Activity [3]: 21%
Activity [4]: 14%

COc1ccc(/C(=N/NC(=S)N(C)C)c2cccc(C)n2)cc1OC
IC50 [1]: 2.48 µM
IC50 [2]: > 6.25 µM
Activity [3]: 41%
Activity [4]: 14%

COc1ccc(/C(=N/NC(=S)Nc2ccccc2)c2cccc(C)n2)cc1OC
IC50 [1]: 0.62 µM
IC50 [2]: 2.11 µM
Activity [3]: 21%
Activity [4]: 58%

COc1ccc(/C(=N/NC(N)=S)c2cccc(C)n2)cc1
IC50 [1]: > 6.25 µM
IC50 [2]: > 6.25 µM
Activity [3]: 15%
Activity [4]: 14%

CNC(=S)N/N=C(/c1ccc(OC)cc1)c1cccc(C)n1
IC50 [1]: > 6.25 µM
IC50 [2]: > 6.25 µM
Activity [3]: 42%
Activity [4]: 22%

CCNC(=S)N/N=C(/c1ccc(OC)cc1)c1cccc(C)n1
IC50 [1]: > 6.25 µM
IC50 [2]: > 6.25 µM
Activity [3]: 15%
Activity [4]: 14%

C=CCNC(=S)N/N=C(/c1ccc(OC)cc1)c1cccc(C)n1
IC50 [1]: > 6.25 µM
IC50 [2]: > 6.25 µM
Activity [3]: 15%
Activity [4]: 14%

COc1ccc(/C(=N/NC(=S)N(C)C)c2cccc(C)n2)cc1
IC50 [1]: 2.2 µM
IC50 [2]: > 6.25 µM
Activity [3]: 15%
Activity [4]: 14%

COc1ccc(/C(=N/NC(=S)Nc2ccccc2)c2cccc(C)n2)cc1
IC50 [1]: 1.75 µM
IC50 [2]: 3.81 µM
Activity [3]: 15%
Activity [4]: 58%

CN(C)C(=S)NN=C(c1ccccn1)c1ccccn1
Activity [4]: 5%

CC(=O)N(O)CCCCCNC(=O)CCC(=O)N(O)CCCCCNC(=O)CCC(=O)N(O)CCCCCN [DEFEROXAMINE]
IC50 [1]: 21.6 µM
Activity [4]: 80%
